We go through one compound from paper PMC5814546 (Clinical Pharmacokinetics, 2017).

Common to all, as to assay type: in vivo, human
The nature of data set [1]: Phase I single ascending dose study of ALZ-801 loose-filled capsule. Conditions: plasma, ALZ-801 capsule 172 and 300 mg doses. Summed up:
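Single fasted oral loose-filled capsules; 172 mg in 36 healthy subjects over 50 y (parallel, randomized 1:1:1), 300 mg in 15 subjects over 50 y. Plasma sampled over 48 h into K3 EDTA on ice, spun 2000g 10 min 4 °C, stored at or below −20 °C. LC-MS assay; non-compartmental analysis; Tmax as median (range).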

The nature of data set [2]: Phase I multiple ascending dose study of ALZ-801 capsule and tablet. Particulars: plasma; for AUC24: mean ± SD.
Data set [3] is described as follows: Urine drug recovery, renal clearance and estimate of oral bioavailability. Conditions: for Mean Ae / CLr: Cohort D, 24-h urine; for CLr: mean ± SD. Summed up:
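Cohort D: 265 mg immediate-release tablet in the fed state (meal 30 min pre-dose), once on day 1, twice daily days 2–6, once on day 7. Urine was collected over 24 h on days 1 and 7 and assayed by LC-MS (LLOQ 30 ng/mL ALZ-801, 100 ng/mL tramiprosate). Renal clearance was calculated as Ae divided by plasma AUC24.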

For the compound `O=C(O)CCS(=O)(=O)O` [NRM5074], the “median T max” value is reported as “approximately 5 h” in data set [1]; 5 h in data set [2] (days 7 and 14, all dosing regimens). Further, the AUC24 in data set [2] (Day 1, fed, ALZ-801 tablet 265 mg (Cohort D)) stood at 1810 ± 348 ng·h/mL; in data set [2] (Day 7, fed, ALZ-801 tablet 265 mg twice daily (Cohort D)), 5470 ± 1030 ng·h/mL. In data set [2] (single oral dose of ALZ-801, day 1), this compound showed a T max range of 2 to 16 h. Also, the “Mean Ae” value is listed as 70.8 mg in data set [3] (Day 1, ALZ-801 tablet 265 mg) and 188.7 mg in data set [3] (Day 7, ALZ-801 tablet 265 mg). The CLr was 652 ± 161 mL/min in data set [3] (Day 1, ALZ-801 tablet 265 mg) and 575 ± 218 mL/min in data set [3] (Day 7, ALZ-801 tablet 265 mg). Besides, the “mean CLr (range)” value in data set [3] (across dosing cohorts and days, Study 2) is 500 to 1570 mL/min.
